Source: ChEMBL document CHEMBL3997768, “The synthesis and antistaphylococcal activity of dehydroabietic acid derivatives: modifications at C12 and C7” (2017)
Values after ≈ are worked out from the molar mass of the structure shown. Active and inactive are the calls of the source. The rule behind the calls is not given here.

What was measured:
Format in all cases: functional
Staphylococcus aureus [1] = experiment: Antibacterial activity against linezolid-resistant Staphylococcus aureus NRS-271 containing phage type E-MRSA after 18 hrs by two fold serial dilution method; conditions: NRS-271, 18 h
Procedure, shortened: (§1)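 Strains grown overnight at 37 °C in TSB without antibiotic. Cultures were diluted 1000-fold, grown at 37 °C for 2–3 h to A600 0.6, then diluted 1:400 in fresh TSB. Equal volumes of bacteria and two-fold serial DMSO dilutions (final 0.39–50) were mixed. A600 was read after 18 h. MIC was the lowest concentration inhibiting growth. Run in triplicate, with vancomycin and tetracycline controls.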

Staphylococcus aureus [2] = experiment: Antibacterial activity against gentamicin-resistant Staphylococcus aureus NRS-108 after 18 hrs by two fold serial dilution method; conditions: NRS-108, 18 h; procedure, shortened: as §1
Escherichia coli = experiment: Antibacterial activity against Escherichia coli AB1157 at 50 ug/ml after 18 hrs by two fold serial dilution method
Procedure, shortened: (§2)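 Strains were grown overnight at 37 °C in TSB without antibiotic, diluted 1000-fold, and grown 2–3 h to A600 0.6. They were then diluted 1:400 in fresh TSB. Compounds in DMSO were two-fold serially diluted to a final 0.39–50 and mixed with an equal volume of bacteria. A600 was read after 18 h. MIC is the lowest concentration inhibiting growth. Triplicate; vancomycin and tetracycline were positive controls.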

Staphylococcus aureus [3] = experiment: Antibacterial activity against aminoglycosides/tetracycline-resistant Staphylococcus aureus NRS-1 after 18 hrs by two fold serial dilution method; conditions: NRS-1, 18 h; procedure, shortened: as §1
Staphylococcus aureus [4] = experiment: Antibacterial activity against erythromycin-resistant Staphylococcus aureus NRS-70 after 18 hrs by two fold serial dilution method; conditions: NRS-70, 18 h; procedure, shortened: as §1
Staphylococcus aureus [5] = experiment: Antibacterial activity against Staphylococcus aureus Newman after 18 hrs by two fold serial dilution method; procedure, shortened: as §2
Staphylococcus aureus [6] = experiment: Antibacterial activity against oxacillin/tetracycline-resistant Staphylococcus aureus NRS-100 after 18 hrs by two fold serial dilution method; conditions: NRS-100, 18 h; procedure, shortened: as §1

Compound	MIC (Staphylococcus aureus [1]) [µM]	MIC (Staphylococcus aureus [2]) [µM]	Activity (Escherichia coli)	MIC (Staphylococcus aureus [3]) [µM]	MIC (Staphylococcus aureus [4]) [µM]	MIC (Staphylococcus aureus [5]) [µM]	MIC (Staphylococcus aureus [6]) [µM]
CC(C)c1cc2c(cc1Br)[C@@]1(C)CCC[C@@](C)(C(=O)O)[C@@H]1C/C2=N\OCCNC(=O)c1ccc(Cl)s1	1.56 to 2.5 (≈ 0.93 to 1.49 µg/mL)	2.62 to 4.19 (≈ 1.56 to 2.5 µg/mL)	inactive	5.25 to 10.5 (≈ 3.13 to 6.25 µg/mL)	2.62 to 4.19 (≈ 1.56 to 2.5 µg/mL)	4.19 (≈ 2.5 µg/mL)	4.19 (≈ 2.5 µg/mL)
CC(C)c1cc2c(cc1Br)[C@@]1(C)CCC[C@@](C)(C(=O)O)[C@@H]1C/C2=N\OCCNC(=O)c1ccccc1	–	–	inactive	–	–	18 to 22.5 (≈ 10 to 12.5 µg/mL)	–
Cc1ccc(C(=O)NCCCO/N=C2\C[C@H]3[C@](C)(C(=O)O)CCC[C@]3(C)c3cc(Br)c(C(C)C)cc32)s1	–	–	inactive	–	–	6.36 to 8.48 (≈ 3.75 to 5 µg/mL)	–
CN[C@H](CC(C)C)C(=O)N[C@H]1C(=O)N[C@@H](CC(N)=O)C(=O)N[C@H]2C(=O)N[C@H]3C(=O)N[C@H](C(=O)N[C@H](C(=O)O)c4cc(O)cc(O)c4-c4cc3ccc4O)[C@H](O)c3ccc(c(Cl)c3)Oc3cc2cc(c3O[C@@H]2O[C@H](CO)[C@@H](O)[C@H](O)[C@H]2O[C@H]2C[C@](C)(N)[C@H](O)[C@H](C)O2)Oc2ccc(cc2Cl)[C@H]1O [VANCOMYCIN]	< 1.72	< 1.72	–	1.72 to 3.45 (≈ 2.49 to 5 µg/mL)	< 1.72	< 1.73	0.86 to 1.72 (≈ 1.25 to 2.49 µg/mL)
CC(C)c1cc2c(cc1Br)[C@@]1(C)CCC[C@@](C)(C(=O)O)[C@@H]1C/C2=N\OCCCNC(=O)c1ccccc1C(F)(F)F	–	–	inactive	–	–	7.84 to 9.8 (≈ 5 to 6.25 µg/mL)	–
CC(C)c1cc2c(cc1Br)[C@@]1(C)CCC[C@@](C)(C(=O)O)[C@@H]1C/C2=N\OCCCNC(=O)c1cccs1	–	–	inactive	–	–	> 86.9	–
CC(C)c1cc2c(cc1Br)[C@@]1(C)CCC[C@@](C)(C(=O)O)[C@@H]1C/C2=N\OCCNC(=O)c1ccccc1F	–	–	inactive	–	–	13.1 to 17.4 (≈ 7.5 to 10 µg/mL)	–
CC(C)c1cc2c(cc1Br)[C@@]1(C)CCC[C@@](C)(C(=O)O)[C@@H]1C/C2=N\OCCNC(=O)c1ccc(C(F)(F)F)cc1	–	–	inactive	–	–	5.02 to 8.02 (≈ 3.13 to 5 µg/mL)	–
CC(C)c1cc2c(cc1Br)[C@@]1(C)CCC[C@@](C)(C(=O)O)[C@@H]1C/C2=N\OCCNC(=O)c1cc(Br)cs1	–	–	inactive	–	–	5.86 to 7.81 (≈ 3.75 to 5 µg/mL)	–
Cc1ccc(C(=O)NCCO/N=C2\C[C@H]3[C@](C)(C(=O)O)CCC[C@]3(C)c3cc(Br)c(C(C)C)cc32)s1	–	–	inactive	–	–	13 to 17.4 (≈ 7.5 to 10 µg/mL)	–
CC(C)c1cc2c(cc1Br)[C@@]1(C)CCC[C@@](C)(C(=O)O)[C@@H]1C/C2=N\OCCNC(=O)Cc1ccccc1	–	–	inactive	–	–	17.6 (≈ 10 µg/mL)	–
CC(C)c1cc2c(cc1Br)[C@@]1(C)CCC[C@@](C)(C(=O)O)[C@@H]1C/C2=N\OCCCNC(=O)Cc1ccc(C(F)(F)F)cc1	4.8 to 9.59 (≈ 3.13 to 6.25 µg/mL)	2.39 to 3.84 (≈ 1.56 to 2.5 µg/mL)	inactive	> 19.2	2.39 to 3.84 (≈ 1.56 to 2.5 µg/mL)	3.84 (≈ 2.5 µg/mL)	4.8 to 9.59 (≈ 3.13 to 6.25 µg/mL)
CC(C)c1cc2c(cc1Br)[C@@]1(C)CCC[C@@](C)(C(=O)O)[C@@H]1C/C2=N\OCCNC(=O)Cc1ccc(C(F)(F)F)cc1	–	–	inactive	–	–	5.88 to 7.84 (≈ 3.75 to 5 µg/mL)	–
CC(C)c1cc2c(cc1Br)[C@@]1(C)CCC[C@@](C)(C(=O)O)[C@@H]1C/C2=N\OCCNC(=O)c1cc2ccccc2s1	2.05 to 2.55 (≈ 1.25 to 1.56 µg/mL)	2.55 to 4.09 (≈ 1.56 to 2.5 µg/mL)	inactive	4.09 to 5.12 (≈ 2.5 to 3.13 µg/mL)	2.04 to 4.09 (≈ 1.25 to 2.5 µg/mL)	2.04 to 4.09 (≈ 1.25 to 2.5 µg/mL)	2.55 to 4.09 (≈ 1.56 to 2.5 µg/mL)
CC(C)c1cc2c(cc1Br)[C@@]1(C)CCC[C@@](C)(C(=O)O)[C@@H]1C/C2=N\OCCCNC(=O)c1cc2ccccc2[nH]1	–	–	inactive	–	–	> 41.1	–
CC(C)c1cc2c(cc1Br)[C@@]1(C)CCC[C@@](C)(C(=O)O)[C@@H]1C/C2=N\OCCNC(=O)c1ccc[nH]1	–	–	inactive	–	–	5.75 to 9.18 (≈ 3.13 to 5 µg/mL)	–
CC(C)C(=O)NCCO/N=C1\C[C@H]2[C@](C)(C(=O)O)CCC[C@]2(C)c2cc(Br)c(C(C)C)cc21	–	–	inactive	–	–	76.7 to 95.9 (≈ 40 to 50 µg/mL)	–
COc1ccc(C(=O)NCCCO/N=C2\C[C@H]3[C@](C)(C(=O)O)CCC[C@]3(C)c3cc(Br)c(C(C)C)cc32)cc1	–	–	inactive	–	–	12.5 to 16.7 (≈ 7.5 to 10 µg/mL)	–
CC(C)c1cc2c(cc1Br)[C@@]1(C)CCC[C@@](C)(C(=O)O)[C@@H]1C/C2=N\OCCCNC(=O)Cc1ccccc1C(F)(F)F	–	–	inactive	–	–	7.67 (≈ 5 µg/mL)	–
CC(C)c1cc2c(cc1Br)[C@@]1(C)CCC[C@@](C)(C(=O)O)[C@@H]1C/C2=N\OCCNC(=O)c1ccsc1	–	–	inactive	–	–	> 89	–
CC(C)c1cc2c(cc1Br)[C@@]1(C)CCC[C@@](C)(C(=O)O)[C@@H]1C/C2=N\OCCCNC(=O)Cc1ccccc1	–	–	inactive	–	–	17.1 (≈ 10 µg/mL)	–
CC(=O)NCCO/N=C1\C[C@H]2[C@](C)(C(=O)O)CCC[C@]2(C)c2cc(Br)c(C(C)C)cc21	–	–	inactive	–	–	> 101	–
CC(C)c1cc2c(cc1Br)[C@@]1(C)CCC[C@@](C)(C(=O)O)[C@@H]1C/C2=N\OCCNC(=O)c1ccco1	–	–	inactive	–	–	36.7 to 45.8 (≈ 20 to 25 µg/mL)	–

Compound	MIC (Staphylococcus aureus [1]) [µM]	MIC (Staphylococcus aureus [2]) [µM]	Activity (Escherichia coli)	MIC (Staphylococcus aureus [3]) [µM]	MIC (Staphylococcus aureus [4]) [µM]	MIC (Staphylococcus aureus [5]) [µM]	MIC (Staphylococcus aureus [6]) [µM]
CC(C)c1ccc2c(c1)CC[C@H]1[C@](C)(C(=O)O)CCC[C@]21C [DEHYDROABIETIC ACID]	–	–	inactive	–	–	41.6 to 66.6 (≈ 12.5 to 20 µg/mL)	–
COc1ccc(C(=O)NCCO/N=C2\C[C@H]3[C@](C)(C(=O)O)CCC[C@]3(C)c3cc(Br)c(C(C)C)cc32)cc1	–	–	inactive	–	–	25.6 to 34.2 (≈ 15 to 20 µg/mL)	–
CC(C)c1cc2c(cc1Br)[C@@]1(C)CCC[C@@](C)(C(=O)O)[C@@H]1C/C2=N\OCCNC(=O)c1c(F)c(F)c(F)c(F)c1F	–	–	inactive	–	–	5.81 to 7.75 (≈ 3.75 to 5 µg/mL)	–
CC(C)c1cc2c(cc1Br)[C@@]1(C)CCC[C@@](C)(C(=O)O)[C@@H]1C/C2=N\OCCNC(=O)C1CC1	–	–	inactive	–	–	57.8 to 77 (≈ 30 to 40 µg/mL)	–
CC(C)c1cc2c(cc1Br)[C@@]1(C)CCC[C@@](C)(C(=O)O)[C@@H]1C/C2=N\OCCCNC(=O)c1ccsc1	–	–	inactive	–	–	17.4 (≈ 10 µg/mL)	–
CC(C)c1cc2c(cc1Br)[C@@]1(C)CCC[C@@](C)(C(=O)O)[C@@H]1C/C2=N\OCCNC(=O)Cc1ccccc1C(F)(F)F	–	–	inactive	–	–	7.84 (≈ 5 µg/mL)	–
CC(C)c1cc2c(cc1Br)[C@@]1(C)CCC[C@@](C)(C(=O)O)[C@@H]1C/C2=N\OCCNC(=O)c1ccccn1	–	–	inactive	–	–	26.9 to 35.9 (≈ 15 to 20 µg/mL)	–
CC(C)c1cc2c(cc1Br)[C@@]1(C)CCC[C@@](C)(C(=O)O)[C@@H]1C/C2=N\OCCCNC(=O)c1ccccn1	–	–	inactive	–	–	21.9 (≈ 12.5 µg/mL)	–
CCc1ccc(C(=O)NCCO/N=C2\C[C@H]3[C@](C)(C(=O)O)CCC[C@]3(C)c3cc(Br)c(C(C)C)cc32)cc1	–	–	inactive	–	–	4.28 to 6.42 (≈ 2.5 to 3.75 µg/mL)	–
CC(C)c1cc2c(cc1Br)[C@@]1(C)CCC[C@@](C)(C(=O)O)[C@@H]1C/C2=N\OCCN	–	–	inactive	–	–	> 111	–
CC(C)c1cc2c(cc1Br)[C@@]1(C)CCC[C@@](C)(C(=O)O)[C@@H]1C/C2=N\OCCCNC(=O)c1ccccc1	–	–	inactive	–	–	8.78 (≈ 5 µg/mL)	–
CC(C)c1cc2c(cc1Br)[C@@]1(C)CCC[C@@](C)(C(=O)O)[C@@H]1C/C2=N\OCCCN	–	–	inactive	–	–	> 107	–
CN(C)[C@@H]1C(O)=C(C(N)=O)C(=O)[C@@]2(O)C(O)=C3C(=O)c4c(O)cccc4[C@@](C)(O)[C@H]3C[C@@H]12 [TETRACYCLINE]	< 7.04	< 7.04	–	> 56.2	< 7.04	< 2.16	< 7.04
CC(C)c1cc2c(cc1Br)[C@@]1(C)CCC[C@@](C)(C(=O)O)[C@@H]1C/C2=N\OCCNC(=O)Cc1cccc(C(F)(F)F)c1	–	–	inactive	–	–	5.88 to 7.84 (≈ 3.75 to 5 µg/mL)	–
CC(C)c1cc2c(cc1Br)[C@@]1(C)CCC[C@@](C)(C(=O)O)[C@@H]1C/C2=N\OCCCNC(=O)c1c(F)c(F)c(F)c(F)c1F	–	–	inactive	–	–	5.69 to 7.58 (≈ 3.75 to 5 µg/mL)	–
COc1ccccc1C(=O)NCCO/N=C1\C[C@H]2[C@](C)(C(=O)O)CCC[C@]2(C)c2cc(Br)c(C(C)C)cc21	–	–	inactive	–	–	8.54 to 10.7 (≈ 5 to 6.25 µg/mL)	–
CC(C)c1cc2c(cc1Br)[C@@]1(C)CCC[C@@](C)(C(=O)O)[C@@H]1C/C2=N\OCCCNC(=O)C(C)(C)C	–	–	inactive	–	–	72.8 to 91 (≈ 40 to 50 µg/mL)	–
CC(C)c1cc2c(cc1Br)[C@@]1(C)CCC[C@@](C)(C(=O)O)[C@@H]1C/C2=N\OCCNC(=O)c1cccs1	–	–	inactive	–	–	> 89	–
CC(C)c1cc2c(cc1Br)[C@@]1(C)CCC[C@@](C)(C(=O)O)[C@@H]1C/C2=N\OCCCNC(=O)c1ccccc1F	–	–	inactive	–	–	8.51 to 10.6 (≈ 5 to 6.25 µg/mL)	–
CCCCCC(=O)NCCO/N=C1\C[C@H]2[C@](C)(C(=O)O)CCC[C@]2(C)c2cc(Br)c(C(C)C)cc21	–	–	inactive	–	–	13.6 to 18.2 (≈ 7.5 to 10 µg/mL)	–
CC(C)c1cc2c(cc1Br)[C@@]1(C)CCC[C@@](C)(C(=O)O)[C@@H]1C/C2=N\OCCCNC(=O)C1CC1	–	–	inactive	–	–	56.2 to 75 (≈ 30 to 40 µg/mL)	–
CC(C)c1cc2c(cc1Br)[C@@]1(C)CCC[C@@](C)(C(=O)O)[C@@H]1C/C2=N\OCCNC(=O)c1ccccc1C(F)(F)F	–	–	inactive	–	–	10 to 20.1 (≈ 6.25 to 12.5 µg/mL)	–
